SMILES strings stand for the structures. Active and inactive are the calls of the source. No cut-off for these calls is given here. *1 amine or outer side, *2 acyl side, *3 side chain or, on linkers, in order; H or OH if unused. Where a SMILES comes first, the peptide text is derived from it. Bridges are numbered along the chain shown (N, C = ends). Side-chain parts run from the residue outwards. [ ]: non-standard residue; d: D form. The star is where a group is joined. N(prolylmethyl)Phe = O=C(CN([C@@H](Cc1ccccc1)C(=O)[*:2])[*:1])[C@@H]1CCCN1[*:3]; X1 = O=C(CCCOCCOCCOCCOCCOCCC(=O)NCCOCCOCC(=O)[*:1])NCCOCCOCC(=O)[*:2]; X2 = O=C(CCOCCOCCOCCOCCOCCOCCOCCOCCOCCOCCOCCC(=O)[*:2])[*:1]; 5FAM = O=C1OC2(c3ccc(O)cc3Oc3cc(O)ccc32)c2ccc(C(=O)*)cc21; X3 = O=C(CCOCCOCCOCCOCCOCCOCCOCCC(=O)[*:2])[*:1]

In ChEMBL document CHEMBL1143764, “Cyclic and dimeric gluten peptide analogues inhibiting DQ2-mediated antigen presentation in celiac disease” (Bioorg Med Chem, 2007) one finds IC50 and Activity data, which are given here for seven compounds.

The nature of assay [1]: Binding affinity to DQ2. The arrangement: species or system Homo sapiens. In short, it runs like this: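 Competition binding: 125I-labeled indicator peptide (30,000 cpm; 1–5 nM) plus graded unlabeled peptide incubated overnight with 70–200 nM DQ2 at 37°C, pH 5.2, with protease inhibitor cocktail. Bound separated from free on Sephadex G-50 spin columns; radioactivity counted; IC50 as competitor level halving indicator binding, from three 3-fold titration experiments.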

Assay [2] concerns T-cell. The assay can be described thus: Inhibition of P28 TCL2 T cell proliferation assessed as incorporation of [3H]-thymidine in presence of 10 uM antigen peptide. The conditions noted are these: Homo sapiens. The class given is functional, cell-based. In short, it runs like this:
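HLA-DR3/DQ2 homozygous EBV B-lymphoblastoid cells (VAVY or CD114), fixed with 1% paraformaldehyde or 0.05% glutaraldehyde, peptide-loaded overnight at 2×10^6 cells/ml. Next day at 1×10^6/ml, duplicates, mixed with equal volume of P28 TCL2 T cells; 37°C, 5% CO2, 48 h. [3H]thymidine added, further 12–16 h, scintillation counting.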

The species named for assay [3] is Homo sapiens. The experiment in a line: Binding affinity to recombinant DQ2 at pH 7.3 by fluorescent-conjugated peptide exchange assay. In outline: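 Recombinant soluble DQ2 with N-terminally fused gliadin epitope, cleaved with ~2% w/w thrombin in PBS pH 7.3, 0°C, 2 h. 4.7 μM DQ2 with 0.185 μM fluorescein-labeled peptide (25:1), 37°C, 5 h, final pH 7.3. HPSEC with fluorescence (ex 495/em 520 nm); bound peptide as percent of total; mean of two experiments.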

On to `CC(C)C[C@@H]1NC(=O)CNC(=O)CNC(=O)CNC(=O)CNC(=O)CNC(=O)CNC(=O)[C@H](N)CSSC[C@H](C(=O)O)NC(=O)CNC(=O)CNC(=O)[C@H](Cc2ccc(O)cc2)NC(=O)[C@H]2CCCN2C(=O)[C@H](CC(C)C)NC(=O)[C@H](CCC(=O)O)NC(=O)[C@@H]2CCCN2C(=O)[C@H](CCC(N)=O)NC(=O)[C@@H]2CCCN2C(=O)[C@H](Cc2ccccc2)NC(=O)[C@@H]2CCCN2C(=O)[C@H](CCC(N)=O)NC1=O`, for which the IC50 in assay [1] came out at 4200 nM. Moreover, the Activity entry in assay [2] is “Dose-dependent effect”.

Compound `CC(=O)N[C@H]1CCCCNC(=O)CCOCCOCCOCCOCCOCCOCCOCCC(=O)NCCCC[C@@H](C(=O)N[C@@H](CCC(=O)O)C(=O)N[C@@H](CC(C)C)C(=O)N2CCC[C@H]2C(=O)N[C@@H](Cc2ccc(O)cc2)C(=O)O)NC(=O)[C@H](CCC(=O)O)NC(=O)[C@@H]2CCCN2C(=O)[C@H](Cc2ccccc2)NC(=O)[C@@H]2CCCN2C(=O)[C@H](CCC(N)=O)NC1=O` (Ac-KQPFPEKELPY-OH; linker 1-7 via X3) returned an IC50 in assay [1] of 600 nM. Further, the Activity result in assay [2] was “Dose-dependent effect”.

In turn, `CC(C)C[C@H](NC(=O)c1ccc2c(c1)C(=O)OC21c2ccc(O)cc2Oc2cc(O)ccc21)C(=O)N[C@@H](CCC(=O)O)C(=O)N[C@@H](CC(C)C)C(=O)N[C@@H](CCC(N)=O)C(=O)N1CCC[C@H]1C(=O)CN[C@@H](Cc1ccccc1)C(=O)N1CCC[C@H]1C(=O)N[C@@H](CCC(=O)O)C(=O)N1CCC[C@H]1C(=O)N[C@@H](CCC(=O)O)C(=O)N[C@H]1CCCCNC(=O)COCCOCCNC(=O)CCOCCOCCOCCOCCOCCCC(=O)NCCOCCOCC(=O)NCCCC[C@@H](C(=O)N2CCC[C@H]2C(=O)N[C@@H](Cc2ccc(O)cc2)C(=O)O)NC(=O)[C@H](CCC(=O)O)NC(=O)[C@@H]2CCCN2C(=O)[C@H](CCC(=O)O)NC(=O)[C@@H]2CCCN2C(=O)[C@H](Cc2ccc(O)cc2)NC(=O)[C@@H]2CCCN2C1=O` (H-[N(prolylmethyl)Phe]([Gln-Leu-Glu-Leu-5FAM])PEPEKPYPEPEKPY-OH; linker 6-13 via X1) came in with an IC50 in assay [1] of 300 nM. Besides, the result in assay [3] was Active. For the same compound, the Activity result in assay [2] is “Dose-dependent effect”.

The compound `CC(=O)N[C@H]1CCCCNC(=O)CCOCCOCCOCCOCCOCCOCCOCCOCCOCCOCCOCCC(=O)NCCCC[C@@H](C(=O)N[C@@H](CCC(=O)O)C(=O)N[C@@H](CC(C)C)C(=O)N2CCC[C@H]2C(=O)N[C@@H](Cc2ccc(O)cc2)C(=O)O)NC(=O)[C@H](CCC(=O)O)NC(=O)[C@@H]2CCCN2C(=O)[C@H](Cc2ccccc2)NC(=O)[C@@H]2CCCN2C(=O)[C@H](CCC(N)=O)NC1=O` (Ac-KQPFPEKELPY-OH; linker 1-7 via X2) gave an IC50 in assay [1] of 800 nM. For the same compound, the Activity result in assay [2] is “Dose-dependent effect”.

`CC(C)C[C@@H]1NC(=O)CNC(=O)CNC(=O)CNC(=O)CNC(=O)[C@H](N)CSSC[C@H](C(=O)O)NC(=O)CNC(=O)CNC(=O)[C@H](Cc2ccc(O)cc2)NC(=O)[C@@H]2CCCN2C(=O)[C@H](CC(C)C)NC(=O)[C@H](CCC(=O)O)NC(=O)[C@@H]2CCCN2C(=O)[C@H](CCC(N)=O)NC(=O)[C@@H]2CCCN2C(=O)[C@H](Cc2ccccc2)NC(=O)[C@@H]2CCCN2C(=O)[C@H](CCC(N)=O)NC1=O`: the IC50 in assay [1] was found to be 3100 nM. Also, the Activity entry in assay [2] was “Dose-dependent effect”.

`CC(C)C[C@H](NC(=O)c1ccc2c(c1)C(=O)OC21c2ccc(O)cc2Oc2cc(O)ccc21)C(=O)N[C@@H](CCC(=O)O)C(=O)N[C@@H](CC(C)C)C(=O)N[C@@H](CCC(N)=O)C(=O)N1CCC[C@H]1C(=O)CN[C@@H](Cc1ccccc1)C(=O)N1CCC[C@H]1C(=O)N[C@@H](CCC(=O)O)C(=O)N1CCC[C@H]1C(=O)N[C@@H](CCC(=O)O)C(=O)N[C@H]1CCCCNC(=O)CCOCCOCCOCCOCCOCCC(=O)CNCCCC[C@@H](C(=O)N2CCC[C@H]2C(=O)N[C@@H](Cc2ccc(O)cc2)C(=O)O)NC(=O)[C@H](CCC(=O)O)NC(=O)[C@@H]2CCCN2C(=O)[C@H](CCC(=O)O)NC(=O)[C@@H]2CCCN2C(=O)[C@H](Cc2ccc(O)cc2)NC(=O)[C@@H]2CCCN2C1=O` had an IC50 in assay [1] of 200 nM. Moreover, the result in assay [3] was Active. In addition, the Activity result in assay [2] is “Dose-dependent effect”.

For the compound `CC(C)C[C@@H]1NC(=O)CNC(=O)CNC(=O)[C@H](N)CSSC[C@H](C(=O)O)NC(=O)CNC(=O)CNC(=O)[C@H](Cc2ccc(O)cc2)NC(=O)[C@@H]2CCCN2C(=O)[C@H](CC(C)C)NC(=O)[C@H](CCC(=O)O)NC(=O)[C@@H]2CCCN2C(=O)[C@H](CCC(N)=O)NC(=O)[C@@H]2CCCN2C(=O)[C@H](Cc2ccccc2)NC(=O)[C@@H]2CCCN2C(=O)[C@H](CCC(N)=O)NC1=O`, in assay [1], the IC50 was 2000 nM. The Activity entry in assay [2] was “Dose-dependent effect”.

Usually IC50 stands for the concentration that inhibits the measured activity by half. High values mean lower potency, low ones higher potency.
